Results as given in ChEMBL document CHEMBL1649436, “Antiviral activity of MK-4965, a novel nonnucleoside reverse transcriptase inhibitor” (Antimicrob Agents Chemother, 2009).

What was measured:
[1] = tested on: Human immunodeficiency virus 1; assay: Antiviral activity against HIV1 clade B harboring mutant reverse transcriptase relative to HIV1 CNDO with wild type reverse transcriptase; assay type: functional
[2] = tested on: Human immunodeficiency virus 1; assay: Antiviral activity against HIV1 CRF02_AG harboring mutant reverse transcriptase relative to HIV1 CNDO with wild type reverse transcriptase; assay type: functional
In short: (§1)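 Single-cycle PhenoScreen assay run by Monogram Biosciences, using viruses carrying RT sequences from clinical isolates, subtypes/CRFs or PI/NRTI-resistant clade B viruses; nine serial drug concentrations; activity expressed relative to drug-sensitive reference strain CNDO (protease and RT from NL4-3), with multidrug-resistant MDRC4 as assay-performance control.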

[3] = tested on: Human immunodeficiency virus 1; assay: Antiviral activity against HIV1 CRF01_AE harboring mutant reverse transcriptase relative to HIV1 CNDO with wild type reverse transcriptase; assay type: functional; in short: as §1
[4] = tested on: Human immunodeficiency virus 1; assay: Antiviral activity against HIV1 clade A harboring mutant reverse transcriptase relative to HIV1 CNDO with wild type reverse transcriptase; assay type: functional
[5] = tested on: Human immunodeficiency virus 1; assay: Antiviral activity against HIV1 CRF17_BF harboring mutant reverse transcriptase relative to HIV1 CNDO with wild type reverse transcriptase; assay type: functional; in short: as §1
[6] = tested on: Human immunodeficiency virus 1; assay: Antiviral activity against HIV1 clade C harboring mutant reverse transcriptase relative to HIV1 CNDO with wild type reverse transcriptase; assay type: functional
[7] = tested on: Human immunodeficiency virus 1; assay: Antiviral activity against HIV1 clade D harboring mutant reverse transcriptase relative to HIV1 CNDO with wild type reverse transcriptase; assay type: functional
[8] = tested on: Human immunodeficiency virus 1; assay: Antiviral activity against HIV1 clade F1 harboring mutant reverse transcriptase relative to HIV1 CNDO with wild type reverse transcriptase; assay type: functional
[9] = tested on: Human immunodeficiency virus 1; assay: Antiviral activity against HIV1 clade G harboring mutant reverse transcriptase relative to HIV1 CNDO with wild type reverse transcriptase; assay type: functional
[10] = tested on: Human immunodeficiency virus 1; assay: Antiviral activity against HIV1 clade H harboring mutant reverse transcriptase relative to HIV1 CNDO with wild type reverse transcriptase; assay type: functional
[11] = tested on: Human immunodeficiency virus 1; assay: Antiviral activity against PI-resistant HIV1 harboring mutant reverse transcriptase relative to HIV1 CNDO with wild type reverse transcriptase; assay type: functional; in short: as §1
[12] = tested on: Human immunodeficiency virus 1; assay: Antiviral activity against NRTI-resistant HIV1 harboring mutant reverse transcriptase relative to HIV1 CNDO with wild type reverse transcriptase; assay type: functional; in short: as §1
[13] = tested on: Human immunodeficiency virus 1; assay: Antiviral activity against NRTI-, PI-resistant HIV1 harboring mutant reverse transcriptase relative to HIV1 CNDO with wild type reverse transcriptase; assay type: functional; in short: as §1
[14] = tested on: Human immunodeficiency virus 1; assay: Antiviral activity against HIV1 isolate R8 harboring reverse transcriptase K103N and Y181C mutant infected in human MT4 cells assessed as inhibition of viral replication after 72 hrs in presence of 50% human serum; assay type: functional; details: Human immunodeficiency virus 1, isolate R8, MT4, 72 h
In short: (§2)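 Multiple-cycle assay: MT-4 cells (2.5 × 10^5) infected with R8-based virus at low MOI, no inhibitor, 24 h at 37°C, 5% CO2; washed, reseeded at 5 × 10^4 cells in RPMI 1640 with 10% FBS or 50% type AB human serum; threefold serial dilutions from 833 nM to 0.32 nM; 72 h; p24 in medium by AlphaScreen; EC95 = lowest concentration giving ≥95% p24 reduction versus untreated.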

[15] = tested on: Human immunodeficiency virus 1; assay: Antiviral activity against HIV1 isolate R8 harboring reverse transcriptase Y181C mutant infected in human MT4 cells assessed as inhibition of viral replication after 72 hrs in presence of 50% human serum; assay type: functional; details: Human immunodeficiency virus 1, isolate R8, MT4, 72 h; in short: as §2
[16] = tested on: Human immunodeficiency virus 1; assay: Antiviral activity against HIV1 isolate R8 harboring reverse transcriptase K103N mutant infected in human MT4 cells assessed as inhibition of viral replication after 72 hrs in presence of 50% human serum; assay type: functional; details: Human immunodeficiency virus 1, isolate R8, MT4, 72 h; in short: as §2
[17] = tested on: Human immunodeficiency virus 1; assay: Antiviral activity against HIV1 isolate R8 harboring wild type reverse transcriptase infected in human MT4 cells assessed as inhibition of viral replication after 72 hrs in presence of 50% human serum; assay type: functional; details: Human immunodeficiency virus 1, isolate R8, MT4, 72 h; in short: as §2
[18] = tested on: Human immunodeficiency virus 1; assay: Antiviral activity against HIV1 isolate R8 harboring reverse transcriptase K103N and Y181C mutant infected in human MT4 cells assessed as inhibition of viral replication after 72 hrs in presence of 10% FBS; assay type: functional; details: Human immunodeficiency virus 1, isolate R8, MT4, 72 h; in short: as §2
[19] = tested on: Human immunodeficiency virus 1; assay: Antiviral activity against HIV1 isolate R8 harboring reverse transcriptase Y181C mutant infected in human MT4 cells assessed as inhibition of viral replication after 72 hrs in presence of 10% FBS; assay type: functional; details: Human immunodeficiency virus 1, isolate R8, MT4, 72 h; in short: as §2
[20] = tested on: Human immunodeficiency virus 1; assay: Antiviral activity against HIV1 isolate R8 harboring reverse transcriptase K103N mutant infected in human MT4 cells assessed as inhibition of viral replication after 72 hrs in presence of 10% FBS; assay type: functional; details: Human immunodeficiency virus 1, isolate R8, MT4, 72 h; in short: as §2
[21] = tested on: Human immunodeficiency virus 1; assay: Antiviral activity against HIV1 isolate R8 harboring wild type reverse transcriptase infected in human MT4 cells assessed as inhibition of viral replication after 72 hrs in presence of 10% FBS; assay type: functional; details: Human immunodeficiency virus 1, isolate R8, MT4, 72 h; in short: as §2
Plasma [22] = assay: Plasma protein binding in HIV1 infected patient; assay type: ADME, cell-free; details: human
Plasma [23] = assay: Plasma protein binding in healthy human at 200 mg/kg; assay type: ADME, organism-based; set-up: dose 200 mg/kg; details: in vivo

C[C@H](Cn1cnc2c(N)ncnc21)OCP(=O)(O)O [TENOFOVIR ANHYDROUS]
fold change (FC) [1]: 0.94
fold change (FC) [2]: 0.93
fold change (FC) [3]: 0.78
fold change (FC) [4]: 0.95
fold change (FC) [5]: 0.83
fold change (FC) [6]: 0.97
fold change (FC) [7]: 0.74
fold change (FC) [8]: 0.96
fold change (FC) [9]: 0.96
fold change (FC) [10]: 0.67
fold change (FC) [11]: 0.82
fold change (FC) [12]: 1.97
fold change (FC) [13]: 2.43

O=C1Nc2ccc(Cl)cc2[C@@](C#CC2CC2)(C(F)(F)F)O1 [EFAVIRENZ]
EC95 [14]: 3390 nM
EC95 [15]: 89 nM
EC95 [16]: 1730 nM
EC95 [17]: 38 nM
EC95 [18]: 322 nM
EC95 [19]: 8.4 nM
EC95 [20]: 245 nM
EC95 [21]: 3.8 nM
Activity (Plasma [22]): > 99.5%
Activity (Plasma [23]): > 99.5%

Cc1ccnc2c1NC(=O)c1cccnc1N2C1CC1 [NEVIRAPINE]
fold change (FC) [1]: 1.25
fold change (FC) [2]: 0.4
fold change (FC) [3]: 0.67
fold change (FC) [4]: 0.94
EC95 [14]: > 8000 nM
EC95 [15]: > 8000 nM
EC95 [16]: > 8000 nM
EC95 [17]: 464 nM
EC95 [18]: > 8000 nM
EC95 [19]: > 8000 nM
EC95 [20]: > 8000 nM
EC95 [21]: 438 nM
fold change (FC) [5]: 0.83
fold change (FC) [6]: 0.7
fold change (FC) [7]: 0.35
fold change (FC) [8]: 0.73
fold change (FC) [9]: 1.25
fold change (FC) [10]: 0.13
fold change (FC) [11]: 1.05
fold change (FC) [12]: 0.49
fold change (FC) [13]: 0.32
